The source of these data is ChEMBL document CHEMBL1156459, “Discovery of a small molecule antagonist of the parathyroid hormone receptor by using an N-terminal parathyroid hormone peptide probe” (Proc Natl Acad Sci U S A, 2007).

SMILES strings stand for the structures. Active and inactive are the calls of the source. The calls are words filed in the database; no cut-off is given here.

Assay [1] concerns the target Parathyroid hormone/parathyroid hormone-related peptide receptor (Homo sapiens) (UniProt Q03431). In words: Antagonist activity at human PTH/PTH-related peptide receptor expressed in human CL0153 cells assessed as inhibition of DPC-AJ1951-induced cAMP production. Type of assay: functional, cell-based. The method, boiled down:
(§1)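 Cells lifted with EDTA after culture in DMEM with 10% FBS and refeeding 12–24 h before assay. Resuspended in HBSS/5 mM Hepes/0.1% BSA/0.5 mM IBMX, pH 7.4, and stimulated with agonist peptide with or without antagonist. cAMP read by AlphaScreen.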

In assay [2] the target is C-C chemokine receptor type 3 (Homo sapiens) (UniProt P51677). Nature of the assay: Binding affinity to CCR3 at 20 uM.
Assay [3] has as its target Alpha-1D adrenergic receptor (Homo sapiens, UniProt P25100). Nature of the assay: Inhibition of adrenergic Alpha-1D receptor.
The target in assay [4] is C-C chemokine receptor type 2 (Homo sapiens) (UniProt P41597). Nature of the assay: Binding affinity to CCR2 at 20 uM.
Assay [5] addresses Muscarinic acetylcholine receptor M5 (Homo sapiens) (UniProt P08912). Nature of the assay: Inhibition of muscarinic M5 receptor at 20 uM.
Assay [6] has as its target 5-hydroxytryptamine receptor 2A (Homo sapiens, UniProt P28223). In words: Inhibition of 5HT2A receptor.
Another assay addresses Substance-K receptor (Homo sapiens, UniProt P21452). In words: Inhibition of neurokinin 2 receptor.
Assay [7] deals with T1, Parathyroid hormone/parathyroid hormone-related peptide receptor (Homo sapiens, UniProt Q03431).
T1 sequence (Q03431 whole entry): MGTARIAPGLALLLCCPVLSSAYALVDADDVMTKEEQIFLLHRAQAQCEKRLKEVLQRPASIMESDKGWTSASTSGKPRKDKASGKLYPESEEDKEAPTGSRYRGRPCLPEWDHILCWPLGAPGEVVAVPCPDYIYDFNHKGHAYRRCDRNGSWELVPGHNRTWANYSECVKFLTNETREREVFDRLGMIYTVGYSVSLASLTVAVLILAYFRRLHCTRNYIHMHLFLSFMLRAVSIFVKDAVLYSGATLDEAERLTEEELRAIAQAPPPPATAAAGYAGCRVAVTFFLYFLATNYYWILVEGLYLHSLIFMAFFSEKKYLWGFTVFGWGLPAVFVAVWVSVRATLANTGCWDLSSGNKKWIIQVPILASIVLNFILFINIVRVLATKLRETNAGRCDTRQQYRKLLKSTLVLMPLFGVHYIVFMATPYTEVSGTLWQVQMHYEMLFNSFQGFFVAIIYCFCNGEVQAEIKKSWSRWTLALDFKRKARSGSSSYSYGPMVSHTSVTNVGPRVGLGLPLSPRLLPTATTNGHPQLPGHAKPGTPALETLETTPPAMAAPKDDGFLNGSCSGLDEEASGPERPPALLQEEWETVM
Nature of the assay: Antagonist activity at PTH/PTH-related peptide receptor expressed in HKRK-B28 cells assessed as inhibition of DPC-AJ1951-induced cAMP production. The assay is classed as functional, cell-based. An outline of the steps:
as §1
A general note: cAMP levels reflect the balance of adenylyl cyclase and phosphodiesterase activity.

In assay [8] the target is C-C chemokine receptor type 5 (Homo sapiens) (UniProt P51681). Nature of the assay: Binding affinity to CCR5 at 20 uM.
Assay [9] deals with Alpha-2A adrenergic receptor (Homo sapiens) (UniProt P08913). Nature of the assay: Inhibition of adrenergic alpha2A receptor at 20 uM.
Assay [10] has as its target Parathyroid hormone/parathyroid hormone-related peptide receptor (Rattus norvegicus) (UniProt P25961). In words: Antagonist activity at rat PTH/PTH-related peptide receptor expressed in rat UMR106 cells assessed as inhibition of DPC-AJ1951-induced cAMP production. The assay is classed as functional, cell-based. An outline of the steps:
as §1

Assay [11] concerns the target C-C chemokine receptor type 4 (Homo sapiens) (UniProt P51679). Nature of the assay: Binding affinity to CCR4 at 20 uM.
Assay [12] concerns the target Alpha-1B adrenergic receptor (Homo sapiens) (UniProt P35368). Nature of the assay: Inhibition of adrenergic Alpha-1B receptor at 20 uM.
Assay [13] has as its target 5-hydroxytryptamine receptor 2C (Homo sapiens) (UniProt P28335). In words: Inhibition of 5HT2C receptor at 20 uM.
Assay [14] has as its target Parathyroid hormone/parathyroid hormone-related peptide receptor (Homo sapiens) (UniProt Q03431). Nature of the assay: Antagonist activity at human PTH/PTH-related peptide receptor expressed in human SaOS2 assessed as inhibition of DPC-AJ1951-induced cAMP production. Type of assay: functional, cell-based. The conditions noted are these: SAOS-2. An outline of the steps:
as §1

Assay [15] addresses D(2) dopamine receptor (Homo sapiens) (UniProt P14416). Nature of the assay: Inhibition of dopamine D2 receptor at 20 uM.
The target in assay [16] is Histamine H1 receptor (Homo sapiens) (UniProt P35367). Nature of the assay: Inhibition of histamine H1 receptor at 20 uM.
Assay [17] has as its target C-X-C chemokine receptor type 2 (Homo sapiens) (UniProt P25025). In words: Inhibition of CXCR2 at 20 uM.
Assay [18] has as its target T1, Parathyroid hormone/parathyroid hormone-related peptide receptor. In words: Displacement of [125I]DPC-AJ1951 from PTH/PTH-related peptide receptor expressed in HKRK-B28 cells. The assay is classed as cell-based. An outline of the steps: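 Whole HKRK-B28 cells plated at 30,000/well and incubated overnight at 37°C, 5% CO2. Incubated 3 h at room temperature, washed three times, bound radioactivity counted by scintillation.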
(Displacement assays read how much labelled ligand stays bound in the presence of the test substance.)

The target in assay [19] is C-C chemokine receptor type 1 (Homo sapiens) (UniProt P32246). In words: Binding affinity to CCR1 at 20 uM.
The target of assay [20] is Alpha-2C adrenergic receptor (Homo sapiens, UniProt P18825). Nature of the assay: Inhibition of adrenergic Alpha-2C receptor.
Assay [21] addresses T1, Parathyroid hormone/parathyroid hormone-related peptide receptor. Nature of the assay: Antagonist activity at PTH/PTH-related peptide receptor expressed in HKRK-B28 cells assessed as inhibition of parathyroid hormone (1 to 34)-induced cAMP production. Type of assay: functional, cell-based. An outline of the steps: as §1
Assay [22] has as its target C-X-C chemokine receptor type 3 (Homo sapiens) (UniProt P49682). In words: Inhibition of CXCR3 at 20 uM.

Sequence of 5-hydroxytryptamine receptor 2A (P28223 whole entry): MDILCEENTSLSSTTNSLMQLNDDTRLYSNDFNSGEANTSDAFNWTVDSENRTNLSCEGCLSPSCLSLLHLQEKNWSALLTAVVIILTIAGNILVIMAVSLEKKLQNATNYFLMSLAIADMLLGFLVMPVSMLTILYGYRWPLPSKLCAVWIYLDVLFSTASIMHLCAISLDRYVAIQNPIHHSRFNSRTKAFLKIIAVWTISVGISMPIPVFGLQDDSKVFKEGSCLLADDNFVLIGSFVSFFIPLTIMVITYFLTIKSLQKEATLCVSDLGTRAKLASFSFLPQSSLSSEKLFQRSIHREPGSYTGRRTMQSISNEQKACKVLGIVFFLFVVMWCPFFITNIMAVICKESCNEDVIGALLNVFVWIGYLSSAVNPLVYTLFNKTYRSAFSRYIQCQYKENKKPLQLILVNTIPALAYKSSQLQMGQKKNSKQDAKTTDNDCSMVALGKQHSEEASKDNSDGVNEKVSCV
Sequence of C-X-C chemokine receptor type 3 (Homo sapiens) (P49682 whole entry): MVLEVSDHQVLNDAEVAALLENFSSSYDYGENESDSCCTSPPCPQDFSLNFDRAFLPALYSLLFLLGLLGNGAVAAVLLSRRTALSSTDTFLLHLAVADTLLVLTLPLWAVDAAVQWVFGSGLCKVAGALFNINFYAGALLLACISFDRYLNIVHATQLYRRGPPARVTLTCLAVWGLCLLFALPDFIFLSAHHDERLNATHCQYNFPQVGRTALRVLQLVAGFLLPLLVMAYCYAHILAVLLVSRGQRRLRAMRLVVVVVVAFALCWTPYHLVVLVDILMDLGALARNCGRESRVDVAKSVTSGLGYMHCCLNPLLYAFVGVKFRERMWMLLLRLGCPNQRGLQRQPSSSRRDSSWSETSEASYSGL
Sequence of C-C chemokine receptor type 3 (Homo sapiens) (P51677 whole entry): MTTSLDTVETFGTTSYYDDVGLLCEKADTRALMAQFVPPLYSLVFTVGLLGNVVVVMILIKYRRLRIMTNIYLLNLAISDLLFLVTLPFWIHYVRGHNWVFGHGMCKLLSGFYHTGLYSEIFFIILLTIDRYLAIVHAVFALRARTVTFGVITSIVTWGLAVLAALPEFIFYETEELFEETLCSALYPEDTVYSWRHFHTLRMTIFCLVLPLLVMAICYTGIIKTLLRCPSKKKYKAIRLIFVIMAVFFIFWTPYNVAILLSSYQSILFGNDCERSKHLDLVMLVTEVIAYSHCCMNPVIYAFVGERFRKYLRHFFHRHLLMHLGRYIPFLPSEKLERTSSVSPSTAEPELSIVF
Sequence of C-C chemokine receptor type 5 (Homo sapiens) (P51681 whole entry, looked up): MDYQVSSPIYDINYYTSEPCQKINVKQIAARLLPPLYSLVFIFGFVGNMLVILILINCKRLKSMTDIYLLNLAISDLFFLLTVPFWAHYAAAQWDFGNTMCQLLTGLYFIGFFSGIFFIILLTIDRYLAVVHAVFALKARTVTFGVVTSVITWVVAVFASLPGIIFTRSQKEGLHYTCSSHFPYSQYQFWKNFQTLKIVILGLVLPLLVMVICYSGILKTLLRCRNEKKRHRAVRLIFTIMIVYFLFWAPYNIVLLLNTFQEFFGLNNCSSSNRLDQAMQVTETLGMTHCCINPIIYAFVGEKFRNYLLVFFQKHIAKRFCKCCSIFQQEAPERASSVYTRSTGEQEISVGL
Sequence of C-C chemokine receptor type 2 (Homo sapiens) (P41597 whole entry, looked up): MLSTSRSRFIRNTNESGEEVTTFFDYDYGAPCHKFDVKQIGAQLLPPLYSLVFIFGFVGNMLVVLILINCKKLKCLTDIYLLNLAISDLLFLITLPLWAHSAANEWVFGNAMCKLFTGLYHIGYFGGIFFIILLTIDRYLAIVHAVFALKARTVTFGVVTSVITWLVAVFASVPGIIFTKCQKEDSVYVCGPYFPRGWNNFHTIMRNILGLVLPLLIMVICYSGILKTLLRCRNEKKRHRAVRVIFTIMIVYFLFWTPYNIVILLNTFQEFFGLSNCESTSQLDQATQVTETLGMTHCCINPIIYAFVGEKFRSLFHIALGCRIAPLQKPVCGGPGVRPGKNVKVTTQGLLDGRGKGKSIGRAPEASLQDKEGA
Sequence of C-C chemokine receptor type 1 (Homo sapiens) (P32246 whole entry): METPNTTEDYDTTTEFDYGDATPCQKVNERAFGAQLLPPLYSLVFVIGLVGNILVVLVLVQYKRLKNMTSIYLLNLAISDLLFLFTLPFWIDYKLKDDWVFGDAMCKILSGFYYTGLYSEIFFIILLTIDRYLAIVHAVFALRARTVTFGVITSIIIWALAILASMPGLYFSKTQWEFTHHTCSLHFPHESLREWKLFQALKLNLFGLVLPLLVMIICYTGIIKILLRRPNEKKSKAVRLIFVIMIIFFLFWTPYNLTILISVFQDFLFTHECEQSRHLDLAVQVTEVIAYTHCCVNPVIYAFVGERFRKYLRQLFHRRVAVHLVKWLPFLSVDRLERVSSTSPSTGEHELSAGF
Sequence of C-C chemokine receptor type 4 (Homo sapiens) (P51679 whole entry): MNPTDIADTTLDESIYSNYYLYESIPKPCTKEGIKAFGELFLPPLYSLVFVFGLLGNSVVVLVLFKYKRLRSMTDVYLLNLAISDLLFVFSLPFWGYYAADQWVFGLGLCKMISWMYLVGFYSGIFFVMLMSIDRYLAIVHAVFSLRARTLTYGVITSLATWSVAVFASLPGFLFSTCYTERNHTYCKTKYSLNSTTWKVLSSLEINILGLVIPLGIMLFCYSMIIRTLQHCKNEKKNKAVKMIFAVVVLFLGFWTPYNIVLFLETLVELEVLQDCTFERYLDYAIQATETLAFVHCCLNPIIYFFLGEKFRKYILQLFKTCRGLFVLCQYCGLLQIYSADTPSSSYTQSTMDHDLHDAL
Sequence of Alpha-2C adrenergic receptor (P18825 whole entry): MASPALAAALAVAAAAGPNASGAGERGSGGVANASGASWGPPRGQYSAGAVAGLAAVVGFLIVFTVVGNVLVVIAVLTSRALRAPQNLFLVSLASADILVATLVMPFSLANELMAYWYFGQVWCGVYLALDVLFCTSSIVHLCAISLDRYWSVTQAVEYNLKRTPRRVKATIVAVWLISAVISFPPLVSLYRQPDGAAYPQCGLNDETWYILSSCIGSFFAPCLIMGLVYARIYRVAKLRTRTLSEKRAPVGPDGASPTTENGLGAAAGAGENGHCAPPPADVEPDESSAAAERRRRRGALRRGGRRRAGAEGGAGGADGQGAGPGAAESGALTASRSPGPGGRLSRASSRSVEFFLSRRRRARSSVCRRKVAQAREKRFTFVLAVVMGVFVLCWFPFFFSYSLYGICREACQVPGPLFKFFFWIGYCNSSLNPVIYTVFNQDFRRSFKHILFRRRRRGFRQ
Sequence of 5-hydroxytryptamine receptor 2C (Homo sapiens) (P28335 whole entry): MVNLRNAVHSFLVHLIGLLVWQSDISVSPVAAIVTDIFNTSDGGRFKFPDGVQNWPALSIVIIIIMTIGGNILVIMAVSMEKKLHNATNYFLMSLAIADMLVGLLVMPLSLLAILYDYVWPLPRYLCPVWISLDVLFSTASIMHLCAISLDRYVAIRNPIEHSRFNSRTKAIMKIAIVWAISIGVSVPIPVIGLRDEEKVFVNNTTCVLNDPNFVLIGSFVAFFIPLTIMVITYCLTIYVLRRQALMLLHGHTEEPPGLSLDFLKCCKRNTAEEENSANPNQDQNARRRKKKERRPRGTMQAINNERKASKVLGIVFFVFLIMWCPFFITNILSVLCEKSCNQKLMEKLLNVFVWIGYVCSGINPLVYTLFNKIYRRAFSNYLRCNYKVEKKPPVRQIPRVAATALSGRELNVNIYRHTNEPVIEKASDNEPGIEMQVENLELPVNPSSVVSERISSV
Sequence of Histamine H1 receptor (Homo sapiens) (P35367 whole entry): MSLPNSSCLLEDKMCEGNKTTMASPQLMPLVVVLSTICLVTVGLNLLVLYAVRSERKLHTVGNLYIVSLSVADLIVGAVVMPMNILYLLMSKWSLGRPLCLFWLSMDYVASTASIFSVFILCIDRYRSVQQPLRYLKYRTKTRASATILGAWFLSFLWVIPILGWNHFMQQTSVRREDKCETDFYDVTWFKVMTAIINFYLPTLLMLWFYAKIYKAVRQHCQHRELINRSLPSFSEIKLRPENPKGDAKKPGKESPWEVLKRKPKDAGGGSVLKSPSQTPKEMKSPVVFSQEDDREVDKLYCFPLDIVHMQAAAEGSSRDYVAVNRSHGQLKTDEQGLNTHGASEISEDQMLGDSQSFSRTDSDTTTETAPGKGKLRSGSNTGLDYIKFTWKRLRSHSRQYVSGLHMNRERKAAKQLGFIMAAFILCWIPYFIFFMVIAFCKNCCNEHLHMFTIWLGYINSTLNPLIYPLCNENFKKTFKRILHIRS
Sequence of Alpha-1B adrenergic receptor (Homo sapiens) (P35368 whole entry): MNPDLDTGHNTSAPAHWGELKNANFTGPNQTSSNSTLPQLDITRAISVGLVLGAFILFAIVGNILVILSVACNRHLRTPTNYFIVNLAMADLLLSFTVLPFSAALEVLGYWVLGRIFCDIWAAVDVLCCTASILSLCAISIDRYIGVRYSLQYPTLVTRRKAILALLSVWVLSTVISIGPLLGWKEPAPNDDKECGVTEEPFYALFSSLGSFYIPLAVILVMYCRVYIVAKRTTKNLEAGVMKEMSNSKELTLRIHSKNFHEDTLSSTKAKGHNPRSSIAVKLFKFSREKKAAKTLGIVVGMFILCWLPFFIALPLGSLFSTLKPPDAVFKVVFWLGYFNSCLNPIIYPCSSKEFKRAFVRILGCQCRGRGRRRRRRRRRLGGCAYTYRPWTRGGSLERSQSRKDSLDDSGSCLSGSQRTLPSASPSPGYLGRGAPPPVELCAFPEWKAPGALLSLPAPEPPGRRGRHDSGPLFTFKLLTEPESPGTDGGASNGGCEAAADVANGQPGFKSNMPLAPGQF
Sequence of C-X-C chemokine receptor type 2 (Homo sapiens) (P25025 whole entry): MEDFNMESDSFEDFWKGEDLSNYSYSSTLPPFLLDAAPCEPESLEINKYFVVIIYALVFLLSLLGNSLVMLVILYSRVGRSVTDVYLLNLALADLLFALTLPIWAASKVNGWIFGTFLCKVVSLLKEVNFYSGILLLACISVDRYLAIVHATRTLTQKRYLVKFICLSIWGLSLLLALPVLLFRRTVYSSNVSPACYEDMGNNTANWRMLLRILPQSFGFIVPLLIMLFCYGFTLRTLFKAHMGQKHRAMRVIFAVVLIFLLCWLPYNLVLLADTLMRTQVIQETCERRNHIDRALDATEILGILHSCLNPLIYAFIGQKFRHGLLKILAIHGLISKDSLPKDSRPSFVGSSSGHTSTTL

Broadly, the IC50 is the concentration that inhibits the measured activity by half. Take `CC[C@@H]1O[C@](/C=C/C2CC2)(C(F)(F)F)c2c(ccc(F)c2F)NC1=O`: the outcome in assay [1], in [10] and in assay [14] was Active. Moreover, the result in assay [2], in [4], in [5], in assay [8], in assay [9] and in [11] was inactive. For the same compound, the result in assay [12], in [13], in [15], in [16], in [17] and in assay [19] was inactive. The result in [22] was inactive. Moreover, the half-inhibitory concentration (IC50) in assay [3] was 13.8 µM; in [6], 15 µM; on Substance-K receptor it was 28 µM; in assay [7] it was 5.78 µM; in assay [18], 0.99 µM; in assay [20], 10.4 µM. Moreover, in assay [21], the IC50 was 68 µM.
